Measured values reported in publication PMC12062833 (RSC Medicinal Chemistry, 2025).
Converted amounts (≈) assume the structure as drawn. “Also recorded” adds a separate entry of the source.

Key:
[1] = test system: LN-229 glioblastoma cells; assay: Antiproliferative assay; type: cell-based; conditions: Homo sapiens, LN-229, 72 h, read-out: IC50 LN-229
Summary of the method: (§1)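 Adherent lines were seeded at 500 (Capan-1), 1000 (LN-229, HCT-116) or 1500 (NCI-H460) cells/well and dosed after overnight incubation. Suspension lines were seeded at 2500 (HL-60, K-562, Z-138) or 5500 (DND-41) cells/well directly onto compound. Seven 5-fold concentrations ran from 100 to 0.006 μM for 72 h. Viability was read as MTS absorbance at 490 nm after 3 h, and IC50 was derived from OD values. Two independent experiments.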

[2] = test system: NCI-H460 non-small cell lung cancer cells; assay: Antiproliferative assay; type: cell-based; conditions: Homo sapiens, NCI-H460, 72 h, read-out: IC50 NCI-H460
Summary of the method: as §1

[3] = test system: HL-60 acute myeloid leukemia cells; assay: Antiproliferative assay; type: cell-based; conditions: Homo sapiens, HL-60, 72 h, read-out: IC50 HL-60
Summary of the method: as §1

[4] = test system: Pseudomonas aeruginosa (ATCC 9027); assay: Antibacterial MIC, macrodilution method, P. aeruginosa; type: cell-based; conditions: ATCC9027, read-out: MIC P. aeruginosa
Summary of the method: (§2)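 CLSI M07-A9 tube macrodilution. Strains were grown overnight on nutrient agar at 37 °C, and colonies were suspended in Mueller-Hinton broth. Inoculum was 1 × 10^6 per mL (5 × 10^5 per mL in test). DMSO stock was 5120 μg/mL. Final concentrations were 256 to […] in 2 mL. Tubes were incubated at 37 °C for 16–20 h. Controls were inoculum with and without 1% DMSO, and broth alone.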

[5] = test system: K-562 chronic myeloid leukemia cells; assay: Antiproliferative assay; type: cell-based; conditions: Homo sapiens, K562, 72 h, read-out: IC50 K-562
Summary of the method: as §1

[6] = test system: HCT-116 colon carcinoma cells; assay: Antiproliferative assay; type: cell-based; conditions: Homo sapiens, HCT-116, 72 h, read-out: IC50 HCT-116
Summary of the method: as §1

[7] = test system: Staphylococcus aureus (ATCC 25923); assay: Antibacterial MIC, macrodilution method, S. aureus; type: cell-based; conditions: ATCC25923, read-out: MIC S. aureus
Summary of the method: as §2

[8] = test system: Klebsiella pneumoniae (ATCC 27736); assay: Antibacterial MIC, macrodilution method, K. pneumoniae; type: cell-based; conditions: ATCC27736, read-out: MIC K. pneumoniae
Summary of the method: as §2

[9] = test system: Capan-1 pancreatic adenocarcinoma cells; assay: Antiproliferative assay; type: cell-based; conditions: Homo sapiens, CAPAN-1, 72 h, read-out: IC50 Capan-1
Summary of the method: as §1

[10] = test system: Z-138 non-Hodgkin's lymphoma cells; assay: Antiproliferative assay; type: cell-based, human; conditions: read-out: IC50 Z-138; 72 h incubation, two independent experiments
Summary of the method: as §1

[11] = test system: Escherichia coli (ATCC 25922); assay: Antibacterial MIC, macrodilution method, E. coli; type: cell-based; conditions: ATCC25922, read-out: MIC E. coli
Summary of the method: as §2

[12] = test system: Enterococcus faecalis (ATCC 29212); assay: Antibacterial MIC, macrodilution method, E. faecalis; type: cell-based; conditions: MHB, 37 °C
[13] = test system: eight human tumor cell lines; assay: Antiproliferative assay, span over the panel of tumor cell lines; type: cell-based; conditions: 72 h, read-out: IC50 range across tested tumor cell lines
Summary of the method: as §1

[14] = test system: salmon sperm DNA; assay: Fluorescent intercalator displacement; type: binding; conditions: tested at 250, 100 and 40 μM; result in words
Summary of the method: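 Competitive fluorescence-polarization displacement. Acridine orange (50 nM) and salmon sperm DNA (6 μg/mL) were mixed with test compound at 250, 100 or 40 μM in HEN buffer (10 mM HEPES pH 7.5, 1 mM EDTA, 100 mM NaCl). Mixtures stood 20 min in the dark. mP was normalized to the DMSO control, with mitoxantrone (10 μM) as positive control.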

[15] = test system: PBMC from healthy donors; assay: Cytotoxicity test on normal peripheral blood mononuclear cells; type: cell-based, human; conditions: PBMC of two healthy donors, 72 h, result in words

Row | SMILES | IC50 [1] [µM] | IC50 [2] [µM] | IC50 [3] [µM] | MIC [4] [µg/mL] | IC50 [5] [µM] | IC50 [6] [µM] | MIC [7] [µg/mL] | MIC [8] [µg/mL] | IC50 [9] [µM] | IC50 [10] [µM] | MIC [11] [µg/mL] | MIC E. faecalis [12] [µg/mL] | IC50 [13] [µM] | DNA intercalation (acridine orange displacement, fluorescence polarization) [14] | Impact on viability of normal PBMC (MTS) ([15]; 100 to 0.006 μM) | Dead and apoptotic PBMC (propidium iodide, caspase 3/7, IncuCyte) [15]
1 | O=C(COc1ccc(-c2nc3ccc(Cl)cc3[nH]2)cc1)N1CCOCC1 [Compound 17, 2-(4-(6-Chloro-1H-benzo[d]imidazol-2-yl)phenoxy)-1-morpholinoethan-1-one] | > 100 | > 100 | > 100 | > 256 | > 100 | > 100 | > 256 | > 256 | 28.5 ± 4.4 | – | > 256 | 0.5 (≈ 1.34 µM) | – | – | – | –
2 | CCN(CC)CCOc1ccc(-c2nc3ccc(Cl)cc3[nH]2)cc1F [Compound 23, 2-(4-(6-Chloro-1H-benzo[d]imidazol-2-yl)-2-fluorophenoxy)-N,N-diethylethan-1-amine] | 5 ± 1.3 | 2.3 ± 0.8 | 4.4 ± 0.5 | > 256 | 2 ± 0.7 | 9.4 ± 1.2 | 256 (≈ 707 µM) | > 256 | 2.2 ± 0.5 | – | 256 (≈ 707 µM) | – | 2 to 9.4 | scored best in the binding assay | Only at the highest tested concentration (100 μM), there was an impact on the viability of these normal cells | caused apoptosis in normal cells only at the highest applied concentration of 100 μM; also recorded: an increase in the number of dead and apoptotic cells was observed at 100 μM
3 | Fc1cc(-c2nc3ccc(Cl)cc3[nH]2)ccc1OCCN1CCOCC1 [Compound 24, 4-(2-(4-(6-Chloro-1H-benzo[d]imidazol-2-yl)-2-fluorophenoxy)ethyl)morpholine] | > 100 | > 100 | > 100 | > 256 | > 100 | > 100 | > 256 | > 256 | > 100 | ≥ 80.5 | > 256 | – | – | – | – | –
4 | Clc1ccc2nc(-c3ccc(OCCN4CCOCC4)cc3)[nH]c2c1 [Compound 16, 4-(2-(4-(6-Chloro-1H-benzo[d]imidazol-2-yl)phenoxy)ethyl)morpholine] | > 100 | > 100 | 51.6 ± 1.5 | > 256 | 37.3 ± 3.9 | > 100 | 64 (≈ 179 µM) | > 256 | 45 ± 5.1 | – | 256 (≈ 715 µM) | 0.25 (≈ 0.699 µM) | 37.3 to 79.8 | – | – | –

The next lines start with results.

Row | IC50 [1] [µM] | IC50 [2] [µM] | IC50 [3] [µM] | MIC [4] [µg/mL] | IC50 [5] [µM] | IC50 [6] [µM] | MIC [7] [µg/mL] | MIC [8] [µg/mL] | IC50 [9] [µM] | IC50 [10] [µM] | MIC [11] [µg/mL] | MIC E. faecalis [12] [µg/mL] | SMILES | IC50 [13] [µM] | DNA intercalation (acridine orange displacement, fluorescence polarization) [14] | Impact on viability of normal PBMC (MTS) ([15]; 100 to 0.006 μM) | Dead and apoptotic PBMC (propidium iodide, caspase 3/7, IncuCyte) [15]
5 | > 100 | > 100 | > 100 | > 256 | > 100 | > 100 | > 256 | > 256 | > 100 | ≥ 64.8 | > 256 | – | O=C(COc1ccc(-c2nc3ccc(Cl)cc3[nH]2)cc1F)N1CCOCC1 [Compound 25, 2-(4-(6-Chloro-1H-benzo[d]imidazol-2-yl)-2-fluorophenoxy)-1-morpholinoethan-1-one] | – | – | – | –
6 | > 100 | > 100 | > 100 | > 256 | > 100 | > 100 | > 256 | > 256 | > 100 | – | > 256 | – | O=C(COc1ccc(-c2nc3ccc(F)cc3[nH]2)cc1F)N1CCOCC1 [Compound 27, 2-(2-Fluoro-4-(6-fluoro-1H-benzo[d]imidazol-2-yl)phenoxy)-1-morpholinoethan-1-one] | – | exhibit clear intercalating properties | – | –
